Assays:
[1] = target: T1, Protein deacetylase HDAC6 (Homo sapiens, UniProt Q9UBN7); assay: Inhibition of recombinant HDAC6 (unknown origin) expressed in Escherichia coli BL21(DE3) after 60 mins using trichostatin A by label-free mass spectrometry-based SAMDI assay
T1 sequence (Q9UBN7 whole entry): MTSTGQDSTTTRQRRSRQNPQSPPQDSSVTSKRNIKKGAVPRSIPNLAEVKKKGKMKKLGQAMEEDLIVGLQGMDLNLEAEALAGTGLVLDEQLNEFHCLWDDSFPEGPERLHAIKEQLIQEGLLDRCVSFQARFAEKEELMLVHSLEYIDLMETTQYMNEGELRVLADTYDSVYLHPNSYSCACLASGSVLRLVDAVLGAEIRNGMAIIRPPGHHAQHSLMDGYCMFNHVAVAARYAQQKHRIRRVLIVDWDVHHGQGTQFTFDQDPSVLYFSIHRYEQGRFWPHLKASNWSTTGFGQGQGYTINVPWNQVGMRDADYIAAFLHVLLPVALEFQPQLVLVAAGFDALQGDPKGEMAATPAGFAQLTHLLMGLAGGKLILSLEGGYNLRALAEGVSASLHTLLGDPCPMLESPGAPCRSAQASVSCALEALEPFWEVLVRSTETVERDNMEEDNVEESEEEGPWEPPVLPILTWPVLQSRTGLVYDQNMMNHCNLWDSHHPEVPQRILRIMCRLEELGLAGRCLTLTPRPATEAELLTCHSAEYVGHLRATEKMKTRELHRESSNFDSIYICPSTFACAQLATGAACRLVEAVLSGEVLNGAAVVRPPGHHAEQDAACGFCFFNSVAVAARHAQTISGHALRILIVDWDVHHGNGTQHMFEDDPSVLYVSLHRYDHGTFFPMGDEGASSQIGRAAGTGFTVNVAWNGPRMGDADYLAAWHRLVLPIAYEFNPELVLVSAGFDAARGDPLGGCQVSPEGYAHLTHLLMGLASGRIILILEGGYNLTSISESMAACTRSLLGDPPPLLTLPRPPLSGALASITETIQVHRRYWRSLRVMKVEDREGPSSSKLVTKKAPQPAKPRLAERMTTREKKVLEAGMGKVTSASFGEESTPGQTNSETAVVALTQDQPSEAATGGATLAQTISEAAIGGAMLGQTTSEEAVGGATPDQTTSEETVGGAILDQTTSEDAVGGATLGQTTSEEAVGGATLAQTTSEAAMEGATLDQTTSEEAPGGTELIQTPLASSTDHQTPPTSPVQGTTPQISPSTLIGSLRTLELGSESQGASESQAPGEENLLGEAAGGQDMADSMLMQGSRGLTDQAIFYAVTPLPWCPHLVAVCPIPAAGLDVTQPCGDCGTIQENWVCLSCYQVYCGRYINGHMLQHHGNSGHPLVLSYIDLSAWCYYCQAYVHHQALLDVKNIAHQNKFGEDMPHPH

Homo sapiens = organism: Homo sapiens; settings: at 1 µM
Histone deacetylase 1 = Histone deacetylase 1 (Homo sapiens, UniProt Q13547); assay: Inhibition of recombinant HDAC1 (unknown origin) expressed in Escherichia coli BL21(DE3) after 60 mins using trichostatin A by label-free mass spectrometry-based SAMDI assay
Histone deacetylase 8 = target: T2, Histone deacetylase 8 (Homo sapiens, UniProt Q9BY41); assay: Inhibition of recombinant HDAC8 (unknown origin) expressed in Escherichia coli BL21(DE3) after 60 mins using trichostatin A by label-free mass spectrometry-based SAMDI assay
T2 sequence (Q9BY41 whole entry): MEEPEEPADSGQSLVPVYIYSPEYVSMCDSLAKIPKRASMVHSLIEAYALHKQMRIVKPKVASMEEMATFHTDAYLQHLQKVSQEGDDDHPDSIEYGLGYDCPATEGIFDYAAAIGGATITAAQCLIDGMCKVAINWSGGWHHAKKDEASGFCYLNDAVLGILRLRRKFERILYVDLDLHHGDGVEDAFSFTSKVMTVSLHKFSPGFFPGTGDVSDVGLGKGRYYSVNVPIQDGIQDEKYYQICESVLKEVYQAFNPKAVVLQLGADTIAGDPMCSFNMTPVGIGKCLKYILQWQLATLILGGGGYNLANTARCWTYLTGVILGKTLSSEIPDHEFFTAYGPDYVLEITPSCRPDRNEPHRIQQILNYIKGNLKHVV

[2] = Inhibition of NTHi-induced NF-kappaB activation in human BEAS-2B cells treated 1 hr before NTHi stimulation measured after 5 hrs by luciferase assay; type: cell-based; settings: Homo sapiens, BEAS-2B; read-out: IC50
MCF7 = assay: Cytotoxicity against human MCF7 cells after 72 hrs by MTS assay; type: functional, cell-based; settings: mcf7
Method in brief: (§1)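 Cells kept in DMEM with 10% FBS and 1% penicillin-streptomycin, seeded in 96-well plates for 24 h, then exposed to a range of drug concentrations for 72 h at 0.1% DMSO; viability read by MTS assay per manufacturer's protocol.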

A549 = assay: Cytotoxicity against human A549 cells after 72 hrs by MTS assay; type: functional, cell-based; settings: a549; method in brief: as §1

Chain of Histone deacetylase 1 (Q13547 whole entry): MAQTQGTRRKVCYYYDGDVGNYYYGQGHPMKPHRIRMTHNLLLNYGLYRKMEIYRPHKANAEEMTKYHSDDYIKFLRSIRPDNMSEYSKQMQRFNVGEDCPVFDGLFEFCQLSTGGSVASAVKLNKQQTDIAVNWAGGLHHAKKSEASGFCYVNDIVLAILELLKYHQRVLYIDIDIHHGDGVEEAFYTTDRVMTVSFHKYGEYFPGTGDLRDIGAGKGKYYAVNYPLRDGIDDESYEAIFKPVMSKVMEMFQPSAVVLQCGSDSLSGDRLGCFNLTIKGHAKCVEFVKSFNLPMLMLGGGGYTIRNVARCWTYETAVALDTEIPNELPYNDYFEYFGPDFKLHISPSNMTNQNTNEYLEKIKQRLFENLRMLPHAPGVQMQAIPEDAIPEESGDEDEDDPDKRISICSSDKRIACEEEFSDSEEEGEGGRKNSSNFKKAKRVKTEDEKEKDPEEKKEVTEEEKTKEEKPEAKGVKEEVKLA

Structure (SMILES)	IC50 [1]	Imax (Homo sapiens)	IC50 (Histone deacetylase 1)	IC50 (Histone deacetylase 8)	IC50 [2]	IC50 (MCF7)	IC50 (A549)
CC[C@H]1OC(=O)[C@H](C)[C@@H](O[C@@H]2C[C@](C)(OC)[C@@](O)(CN(C)Cc3ccc(-c4cn(CCCCCC(=O)NO)nn4)cc3)[C@@H](C)O2)[C@@H](C)[C@@H](O[C@H]2O[C@@H](C)C[C@@H](N(C)C)[C@@H]2O)[C@](C)(OC)C[C@@H](C)C(=O)[C@H](C)[C@H](O)[C@]1(C)O	5.89 nM	50.7%	652 nM	985 nM	785 nM	–	–
CC[C@H]1OC(=O)[C@@H](C)[C@H](O[C@H]2C[C@@](C)(OC)[C@](O)(CN(C)Cc3ccc(-c4cn(CCCCCCC(=O)NO)nn4)cc3)[C@H](C)O2)[C@H](C)[C@H](O[C@H]2O[C@@H](C)C[C@@H](N(C)C)[C@@H]2O)[C@@](C)(O)C[C@H](C)CN(C)[C@@H](C)[C@H](O)[C@@]1(C)O	31.3 nM	–	50.4 nM	817 nM	–	Not Active	Not Active
CC[C@H]1OC(=O)[C@H](C)C(=O)[C@H](C)[C@@H](O[C@@H]2O[C@H](C)C[C@H](N(C)Cc3ccccc3-c3cn(CCCCCCC(=O)NO)nn3)[C@H]2O)[C@@](C)(OC)C[C@@H](C)C2=NCCN3C(=O)O[C@@]1(C)[C@H]3[C@H]2C	75.4 nM	–	> 10000 nM	2450 nM	–	Not Active	Not Active
CC[C@H]1OC(=O)[C@@H](C)[C@H](O[C@H]2C[C@@](C)(OC)[C@@H](O)[C@H](C)O2)[C@H](C)[C@H](O[C@H]2O[C@@H](C)C[C@@H](N(C)Cc3ccc(-c4cn(CCCC(=O)NO)nn4)cc3)[C@@H]2O)[C@@](C)(O)C[C@H](C)CN(C)[C@@H](C)[C@H](O)[C@@]1(C)O	106 nM	–	> 10000 nM	> 10000 nM	–	Not Active	Not Active
CC[C@@H]1OC(=O)[C@H](C)[C@@H](O[C@@H]2C[C@](C)(OC)[C@@](O)(CN(C)Cc3ccc(-c4cn(CCCCCC(=O)NO)nn4)cc3)[C@@H](C)O2)[C@@H](C)[C@@H](O[C@@H]2O[C@H](C)C[C@H](N(C)C)[C@H]2O)[C@](C)(O)C[C@@H](C)CN(C)[C@H](C)[C@@H](O)[C@]1(C)O	31.9 nM	46.1%	203 nM	786 nM	368 nM	–	–
CC[C@@H]1OC(=O)[C@H](C)[C@@H](O[C@@H]2C[C@](C)(OC)[C@H](O)[C@@H](C)O2)[C@@H](C)[C@@H](O[C@@H]2O[C@H](C)C[C@H](N(C)Cc3ccccc3-c3cn(CCCCCCC(=O)NO)nn3)[C@H]2O)[C@](C)(O)C[C@@H](C)CN(C)[C@H](C)[C@@H](O)[C@]1(C)O	30.9 nM	–	923 nM	1280 nM	–	Not Active	Not Active
CC[C@@H]1OC(=O)[C@H](C)[C@@H](O[C@@H]2C[C@](C)(OC)[C@@](O)(CN(C)Cc3ccc(-c4cn(CCCC(=O)NO)nn4)cc3)[C@@H](C)O2)[C@@H](C)[C@@H](O[C@@H]2O[C@H](C)C[C@H](N(C)C)[C@H]2O)[C@](C)(O)C[C@@H](C)CN(C)[C@H](C)[C@@H](O)[C@]1(C)O	181 nM	–	> 10000 nM	1180 nM	–	–	–
CC[C@@H]1OC(=O)[C@H](C)[C@@H](O[C@H]2C[C@@](C)(OC)[C@](O)(CN(C)C)[C@H](C)O2)[C@@H](C)[C@@H](O[C@@H]2O[C@H](C)C[C@H](N(C)Cc3ccc(-c4cn(CCCCCC(=O)NO)nn4)cc3)[C@H]2O)[C@](C)(O)C[C@@H](C)CN(C)[C@H](C)[C@@H](O)[C@]1(C)O	14.7 nM	–	160 nM	1090 nM	–	–	–
CC[C@H]1OC(=O)[C@H](C)C(=O)[C@H](C)[C@@H](O[C@@H]2O[C@H](C)C[C@H](N(C)Cc3ccc(-c4cn(CCCCC(=O)NO)nn4)cc3)[C@H]2O)[C@@](C)(OC)C[C@@H](C)C2=NCCN3C(=O)O[C@@]1(C)[C@H]3[C@H]2C	77.2 nM	–	269 nM	3210 nM	–	–	–
CC[C@@H]1OC(=O)[C@@H](C)[C@H](O[C@H]2C[C@@](C)(OC)[C@@H](O)[C@H](C)O2)[C@H](C)[C@H](O[C@@H]2O[C@H](C)C[C@H](N(C)Cc3ccc(-c4cn(CC(=O)NO)nn4)cc3)[C@H]2O)[C@@](C)(OC)C[C@H](C)C(=O)[C@@H](C)[C@@H](O)[C@@]1(C)O	> 10000 nM	–	> 10000 nM	> 10000 nM	–	–	–
CC[C@H]1OC(=O)[C@H](C)C(=O)[C@H](C)[C@@H](O[C@@H]2O[C@H](C)C[C@H](N(C)Cc3ccc(-c4cn(CCCCCC(=O)NO)nn4)cc3)[C@H]2O)[C@@](C)(OC)C[C@@H](C)C2=NCCN3C(=O)O[C@@]1(C)[C@H]3[C@H]2C	8.9 nM	–	73.1 nM	2030 nM	–	–	–
CC[C@H]1OC(=O)[C@H](C)C(=O)[C@H](C)[C@@H](O[C@@H]2O[C@H](C)C[C@H](N(C)Cc3ccc(-c4cn(CCCC(=O)NO)nn4)cc3)[C@H]2O)[C@@](C)(OC)C[C@@H](C)C2=NCCN3C(=O)O[C@@]1(C)[C@H]3[C@H]2C	194 nM	–	> 10000 nM	2240 nM	–	–	–
CC[C@@H]1OC(=O)[C@@H](C)[C@H](O[C@@H]2C[C@](C)(OC)[C@@](O)(CN(C)C)[C@@H](C)O2)[C@H](C)[C@H](O[C@@H]2O[C@H](C)C[C@H](N(C)Cc3ccc(-c4cn(CCCCCC(=O)NO)nn4)cc3)[C@H]2O)[C@@](C)(OC)C[C@H](C)C(=O)[C@@H](C)[C@@H](O)[C@@]1(C)O	32.9 nM	–	201 nM	3200 nM	–	–	–
CC[C@@H]1OC(=O)[C@@H](C)[C@H](O[C@H]2C[C@@](C)(OC)[C@@H](O)[C@H](C)O2)[C@@H](C)[C@H](O[C@H]2O[C@@H](C)C[C@@H](N(C)C)[C@@H]2O)[C@](C)(O)C[C@H](C)CN(Cc2ccc(-c3cn(CCCCC(=O)NO)nn3)cc2)[C@H](C)[C@H](O)[C@@]1(C)O	24.5 nM	–	2550 nM	> 10000 nM	–	Not Active	Not Active
CC[C@H]1OC(=O)[C@H](C)C(=O)[C@H](C)[C@@H](O[C@@H]2O[C@H](C)C[C@H](N(C)Cc3ccccc3-c3cn(CCCCCC(=O)NO)nn3)[C@H]2O)[C@@](C)(OC)C[C@@H](C)C2=NCCN3C(=O)O[C@@]1(C)[C@H]3[C@H]2C	248 nM	–	> 10000 nM	1190 nM	–	–	–
CC[C@H]1OC(=O)[C@H](C)[C@@H](O[C@@H]2C[C@](C)(OC)[C@H](O)[C@@H](C)O2)[C@@H](C)[C@@H](O[C@H]2O[C@@H](C)C[C@@H](N(C)Cc3ccc(-c4cn(CCCC(=O)NO)nn4)cc3)[C@@H]2O)[C@](C)(OC)C[C@@H](C)C(=O)[C@H](C)[C@H](O)[C@]1(C)O	70.9 nM	–	9910 nM	986 nM	–	–	–
CC[C@@H]1OC(=O)[C@H](C)[C@@H](O[C@@H]2C[C@](C)(OC)[C@H](O)[C@@H](C)O2)[C@@H](C)[C@@H](O[C@@H]2O[C@H](C)C[C@H](N(C)Cc3ccc(-c4cn(CCCCC(=O)NO)nn4)cc3)[C@H]2O)[C@](C)(O)C[C@@H](C)CN(C)[C@H](C)[C@@H](O)[C@]1(C)O	145 nM	–	1650 nM	5380 nM	–	–	–
